This is an account of results in ChEMBL document CHEMBL3243995, “Synthesis of phenolic group containing analogues of porcine secretin and their immunological properties” (J Med Chem, 1977).

Where a SMILES comes first, the peptide text is derived from it. The star is where a group is joined. Desaminotyrosyl = O=C(CCc1ccc(O)cc1)*

Series [1] is described as follows: Retardation factor of the compound using 1-BuOH-pyridine-AcOH-H2O at ratio of 30:20:6:24 as solvent system by thin layer chromatography. Type of series: physicochemical. A digest of the protocol:
(§1)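 Thin-layer chromatography spots were detected with Sakaguchi, Pauly, chlorine-tolidine and ninhydrin reagents.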

A short description of series [2]: Retardation factor of the compound using 1-BuOH-AcOH-H2O at ratio of 4:1:5 as solvent system by thin layer chromatography. It counts as physicochemical. A digest of the protocol:
as §1

The subject of the next series is Canis familiaris. Briefly: Induction of pancreatic juice secretion in iv dosed anesthetized dog relative to natural porcine secretin. It counts as functional, Canis lupus familiaris. A digest of the protocol:
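Anesthetized dogs received the synthetic peptides by intravenous injection. The volume of pancreatic juice secreted was compared with that produced by pure natural porcine secretin. Responses were evaluated in four-point assays.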

For `CC(C)C[C@H](NC(=O)CNC(=O)[C@H](CCC(N)=O)NC(=O)[C@H](CC(C)C)NC(=O)[C@H](CC(C)C)NC(=O)[C@H](CCCNC(=N)N)NC(=O)[C@H](CCC(N)=O)NC(=O)[C@H](CC(C)C)NC(=O)[C@H](CCCNC(=N)N)NC(=O)[C@H](C)NC(=O)[C@H](CO)NC(=O)[C@H](CC(=O)O)NC(=O)[C@H](CCCNC(=N)N)NC(=O)[C@H](CC(C)C)NC(=O)[C@H](CCCNC(=N)N)NC(=O)[C@H](CO)NC(=O)[C@H](CC(C)C)NC(=O)[C@H](CCC(=O)O)NC(=O)[C@H](CO)NC(=O)[C@@H](NC(=O)[C@H](Cc1ccccc1)NC(=O)[C@@H](NC(=O)CNC(=O)[C@H](CC(=O)O)NC(=O)[C@H](CO)NC(=O)[C@H](Cc1cnc[nH]1)NC(=O)CCc1ccc(O)cc1)[C@@H](C)O)[C@@H](C)O)C(=O)N[C@H](C(N)=O)C(C)C` (Desaminotyrosyl-HSDGTFTSELSRLRDSARLQRLLQGLV-NH2), the Rf in series [1] is 0.58; in series [2], 0.2. Besides, the Activity with Canis familiaris was determined as 4.1%.
With “H-HSDGTFTSELSRLRDSARLQRLLQGLV-NH2 [listing 1 of 2 here]”, the values for the Rf in series [1] and in series [2] were 0.58 and 0.19, respectively.
As for “H-HSDGTFTSELSRLRDSARLQRLLQGLV-NH2 [listing 2 of 2 here]”, in the series on Canis familiaris, the Activity is 107.5%.
With H-HSDGTYTSELSRLRDSARLQRLLQGLV-NH2, the Rf came to 0.56 in series [1] and 0.18 in series [2]. This compound also showed an Activity in the series with Canis familiaris of 1.3%.
For H-YHSDGTFTSELSRLRDSARLQRLLQGLV-NH2, the values for the Rf in series [1] and in series [2] were 0.52 and 0.18, respectively. For the same compound, the Activity in the series on Canis familiaris is on record as 25.6%.
In the case of H-YSDGTFTSELSRLRDSARLQRLLQGLV-NH2, the Rf in series [1] amounted to 0.56; in series [2], 0.2. Moreover, the Activity with Canis familiaris was 4.3%.
